Measurements published in ChEMBL document CHEMBL4052595, “Application of Residual Dipolar Couplings and Selective Quantitative NOE to Establish the Structures of Tetranortriterpenoids from Xylocarpus rumphii” (J Nat Prod, 2017).
Calls of active or inactive are those of the source.

Assays:
Assay type in all cases: functional, cell-based
[1] = tested on: BT-549; experiment: Growth inhibition of human BT549 cells at 10^-5 M incubated for 48 hrs by sulforhodamine B assay
Outline: (§1)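 Run in the NCI59 one-dose cell-line screen, with each compound tested at a single concentration of 1 × 10−5 M.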

[2] = tested on: T47D; experiment: Growth inhibition of human T47D cells at 10^-5 M incubated for 48 hrs by sulforhodamine B assay
Outline: (§2)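 Tested at a single concentration of 1 × 10−5 M as part of the NCI59 cell-line one-dose screen.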

[3] = tested on: Hs-578T; experiment: Growth inhibition of human Hs 578T cells at 10^-5 M incubated for 48 hrs by sulforhodamine B assay; outline: as §1
[4] = tested on: MCF7; experiment: Growth inhibition of human MCF7 cells at 10^-5 M incubated for 48 hrs by sulforhodamine B assay; outline: as §1
[5] = tested on: MDA-MB-231; experiment: Growth inhibition of human MDA-MB-231 cells at 10^-5 M incubated for 48 hrs by sulforhodamine B assay; outline: as §1
[6] = tested on: DU-145; experiment: Growth inhibition of human DU145 cells at 10^-5 M incubated for 48 hrs by sulforhodamine B assay; outline: as §1
[7] = tested on: UO-31; experiment: Growth inhibition of human UO31 cells at 10^-5 M incubated for 48 hrs by sulforhodamine B assay; outline: as §2
[8] = tested on: PC-3; experiment: Growth inhibition of human PC3 cells at 10^-5 M incubated for 48 hrs by sulforhodamine B assay; outline: as §1
[9] = tested on: SN12C; experiment: Growth inhibition of human SN12C cells at 10^-5 M incubated for 48 hrs by sulforhodamine B assay; outline: as §1
[10] = tested on: TK-10; experiment: Growth inhibition of human TK10 cells at 10^-5 M incubated for 48 hrs by sulforhodamine B assay; outline: as §2
[11] = tested on: RXF 393; experiment: Growth inhibition of human RXF393 cells at 10^-5 M incubated for 48 hrs by sulforhodamine B assay; outline: as §1
[12] = tested on: ACHN; experiment: Growth inhibition of human ACHN cells at 10^-5 M incubated for 48 hrs by sulforhodamine B assay; outline: as §1
[13] = tested on: CAKI-1; experiment: Growth inhibition of human Caki1 cells at 10^-5 M incubated for 48 hrs by sulforhodamine B assay; outline: as §1
[14] = tested on: A498; experiment: Growth inhibition of human A498 cells at 10^-5 M incubated for 48 hrs by sulforhodamine B assay; outline: as §1
[15] = tested on: 786-0; experiment: Growth inhibition of human 786-0 cells at 10^-5 M incubated for 48 hrs by sulforhodamine B assay; outline: as §1
[16] = tested on: NCI/ADR-RES; experiment: Growth inhibition of human NCI/ADR-RES cells at 10^-5 M incubated for 48 hrs by sulforhodamine B assay; outline: as §1
[17] = tested on: SK-OV-3; experiment: Growth inhibition of human SKOV3 cells at 10^-5 M incubated for 48 hrs by sulforhodamine B assay; outline: as §1
[18] = tested on: OVCAR-8; experiment: Growth inhibition of human OVCAR8 cells at 10^-5 M incubated for 48 hrs by sulforhodamine B assay; outline: as §1
[19] = tested on: OVCAR-4; experiment: Growth inhibition of human OVCAR4 cells at 10^-5 M incubated for 48 hrs by sulforhodamine B assay; outline: as §1
[20] = tested on: OVCAR-5; experiment: Growth inhibition of human OVCAR5 cells at 10^-5 M incubated for 48 hrs by sulforhodamine B assay; outline: as §1
[21] = tested on: IGROV-1; experiment: Growth inhibition of human IGROV1 cells at 10^-5 M incubated for 48 hrs by sulforhodamine B assay; outline: as §1
[22] = tested on: OVCAR-3; experiment: Growth inhibition of human OVCAR3 cells at 10^-5 M incubated for 48 hrs by sulforhodamine B assay; outline: as §1
[23] = tested on: UACC-62; experiment: Growth inhibition of human UACC62 cells at 10^-5 M incubated for 48 hrs by sulforhodamine B assay; outline: as §2
[24] = tested on: SK-MEL-5; experiment: Growth inhibition of human SK-MEL-5 cells at 10^-5 M incubated for 48 hrs by sulforhodamine B assay; outline: as §1
[25] = tested on: UACC-257; experiment: Growth inhibition of human UACC257 cells at 10^-5 M incubated for 48 hrs by sulforhodamine B assay; outline: as §2
[26] = tested on: SK-MEL-28; experiment: Growth inhibition of human SK-MEL-28 cells at 10^-5 M incubated for 48 hrs by sulforhodamine B assay; outline: as §1
[27] = tested on: MDA-MB-435; experiment: Growth inhibition of human MDA-MB-435 cells at 10^-5 M incubated for 48 hrs by sulforhodamine B assay; outline: as §1
[28] = tested on: SK-MEL-2; experiment: Growth inhibition of human SK-MEL-2 cells at 10^-5 M incubated for 48 hrs by sulforhodamine B assay; outline: as §1
[29] = tested on: M14; experiment: Growth inhibition of human M14 cells at 10^-5 M incubated for 48 hrs by sulforhodamine B assay; outline: as §1
[30] = tested on: U-251; experiment: Growth inhibition of human U251 cells at 10^-5 M incubated for 48 hrs by sulforhodamine B assay; outline: as §2
[31] = tested on: LOX IMVI; experiment: Growth inhibition of human LOXIMVI cells at 10^-5 M incubated for 48 hrs by sulforhodamine B assay; outline: as §1
[32] = tested on: SNB-19; experiment: Growth inhibition of human SNB19 cells at 10^-5 M incubated for 48 hrs by sulforhodamine B assay; outline: as §1
[33] = tested on: SNB-75; experiment: Growth inhibition of human SNB75 cells at 10^-5 M incubated for 48 hrs by sulforhodamine B assay; outline: as §1
[34] = tested on: SF-539; experiment: Growth inhibition of human SF539 cells at 10^-5 M incubated for 48 hrs by sulforhodamine B assay; outline: as §1
[35] = tested on: SF-268; experiment: Growth inhibition of human SF268 cells at 10^-5 M incubated for 48 hrs by sulforhodamine B assay; outline: as §1
[36] = tested on: SF-295; experiment: Growth inhibition of human SF295 cells at 10^-5 M incubated for 48 hrs by sulforhodamine B assay; outline: as §1
[37] = tested on: SW-620; experiment: Growth inhibition of human SW620 cells at 10^-5 M incubated for 48 hrs by sulforhodamine B assay; outline: as §2
[38] = tested on: HT-29; experiment: Growth inhibition of human HT-29 cells at 10^-5 M incubated for 48 hrs by sulforhodamine B assay; outline: as §1
[39] = tested on: KM12; experiment: Growth inhibition of human KM12 cells at 10^-5 M incubated for 48 hrs by sulforhodamine B assay; outline: as §1
[40] = tested on: HCT-116; experiment: Growth inhibition of human HCT116 cells at 10^-5 M incubated for 48 hrs by sulforhodamine B assay; outline: as §1
[41] = tested on: HCT-15; experiment: Growth inhibition of human HCT15 cells at 10^-5 M incubated for 48 hrs by sulforhodamine B assay; outline: as §1
[42] = tested on: HCC 2998; experiment: Growth inhibition of human HCC2998 cells at 10^-5 M incubated for 48 hrs by sulforhodamine B assay; outline: as §1
[43] = tested on: NCI-H522; experiment: Growth inhibition of human NCI-H522 cells at 10^-5 M incubated for 48 hrs by sulforhodamine B assay; outline: as §1
[44] = tested on: COLO 205; experiment: Growth inhibition of human COLO205 cells at 10^-5 M incubated for 48 hrs by sulforhodamine B assay; outline: as §1
[45] = tested on: NCI-H460; experiment: Growth inhibition of human NCI-H460 cells at 10^-5 M incubated for 48 hrs by sulforhodamine B assay; outline: as §1
[46] = tested on: NCI-H23; experiment: Growth inhibition of human NCI-H23 cells at 10^-5 M incubated for 48 hrs by sulforhodamine B assay; outline: as §1
[47] = tested on: NCI-H322M; experiment: Growth inhibition of human NCI-H322M cells at 10^-5 M incubated for 48 hrs by sulforhodamine B assay; outline: as §1
[48] = tested on: NCI-H226; experiment: Growth inhibition of human NCI-H226 cells at 10^-5 M incubated for 48 hrs by sulforhodamine B assay; outline: as §1
[49] = tested on: HOP-62; experiment: Growth inhibition of human HOP62 cells at 10^-5 M incubated for 48 hrs by sulforhodamine B assay; outline: as §1
[50] = tested on: HOP-92; experiment: Growth inhibition of human HOP92 cells at 10^-5 M incubated for 48 hrs by sulforhodamine B assay; outline: as §1
[51] = tested on: A549; experiment: Growth inhibition of human A549/ATCC cells at 10^-5 M incubated for 48 hrs by sulforhodamine B assay; outline: as §1
[52] = tested on: EKVX; experiment: Growth inhibition of human EKVX cells at 10^-5 M incubated for 48 hrs by sulforhodamine B assay; outline: as §1
[53] = tested on: SR; experiment: Growth inhibition of human SR cells at 10^-5 M incubated for 48 hrs by sulforhodamine B assay; outline: as §1
[54] = tested on: MOLT-4; experiment: Growth inhibition of human MOLT4 cells at 10^-5 M incubated for 48 hrs by sulforhodamine B assay; outline: as §1
[55] = tested on: RPMI-8226; experiment: Growth inhibition of human RPMI8226 cells at 10^-5 M incubated for 48 hrs by sulforhodamine B assay; outline: as §1
[56] = tested on: K562; experiment: Growth inhibition of human K562 cells at 10^-5 M incubated for 48 hrs by sulforhodamine B assay; outline: as §1
[57] = tested on: CCRF-CEM; experiment: Growth inhibition of human CCRF-CEM cells at 10^-5 M incubated for 48 hrs by sulforhodamine B assay; outline: as §1
[58] = tested on: HL-60(TB); experiment: Growth inhibition of human HL-60(TB) cells at 10^-5 M incubated for 48 hrs by sulforhodamine B assay
Outline: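 Run in the NCI59 cell-line one-dose screen, with each compound tested at a single concentration of 1 × 10−5 M.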

Measured: growth inhibition (GI)

COC(=O)C[C@H]1C(C)(C)[C@H](OC(=O)C(C)C)[C@@H]2[C@@H](OC(=O)C(C)C)[C@@]34O[C@]2(O)[C@]1(C)[C@H]3CC[C@]1(C)[C@H]4CC(=O)O[C@H]1c1ccoc1
inactive: all assays above

CC[C@H](C)C(=O)O[C@@H]1[C@@H]2[C@@H](OC(=O)C(C)C)[C@@]34O[C@]2(O)[C@@](C)([C@@H](CC(=O)OC)C1(C)C)[C@H]3CC[C@]1(C)C4=CC(=O)O[C@H]1C1=CC(O)OC1=O (stereo partly specified)
inactive: all assays above
